Results taken from ChEMBL document CHEMBL5126501, “Therapeutic potential for coxibs-nitric oxide releasing hybrids in cystic fibrosis” (Eur J Med Chem, 2021).
One block for each compound: values may come before it.

Experiments:
Liver [1] = assay: NO releasing activity in rat liver homogenate assessed as nitrate formation measured after 120 mins; type: ADME, tissue-based; details: tissue homogenate, 2 h
How it was run: (§1)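 Compounds were incubated in rat liver homogenate. Inorganic nitrite and nitrate, the stable NO metabolites, were quantified over time, with the reading taken at 120 min of incubation.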

Liver [2] = assay: NO releasing activity in rat liver homogenate assessed as nitrite formation measured after 120 mins; type: ADME, tissue-based; details: tissue homogenate, 2 h; how it was run: as §1
Mus musculus [3] = assay: Analgesic activity against acetic acid induced mouse model assessed as reduction in writhing at 40 mg/kg, po by abdominal constriction test; type: functional; set-up: scale not given: the % may be the effect or the level left
How it was run: (§2)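 Mice were dosed orally, with carboxymethylcellulose (CMC) as vehicle, 30 min before an acetic acid (0.6%) challenge. Abdominal constrictions (writhes) were counted. Values are means of at least seven mice, and percent writhing reduction is relative to vehicle-treated mice. Statistics were P<0.05 and P<0.01 versus vehicle.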

Mus musculus [4] = assay: Analgesic activity against acetic acid induced mouse model assessed as number of writhes at 10 mg/kg, po measured after 30 mins by abdominal constriction test; type: functional; details: 0.5 h; how it was run: as §2
[5] = molecular target: T1, Prostaglandin G/H synthase 2 (Homo sapiens) (UniProt P35354); assay: Inhibition of human recombinant COX-2 assessed as […] production at 10 uM using arachidonic acid as substrate preincubated for 10 mins followed by substrate addition and measured after 2 mins by enzyme immunoassay relative to control; details: time 12.0 min
T1 sequence (whole entry): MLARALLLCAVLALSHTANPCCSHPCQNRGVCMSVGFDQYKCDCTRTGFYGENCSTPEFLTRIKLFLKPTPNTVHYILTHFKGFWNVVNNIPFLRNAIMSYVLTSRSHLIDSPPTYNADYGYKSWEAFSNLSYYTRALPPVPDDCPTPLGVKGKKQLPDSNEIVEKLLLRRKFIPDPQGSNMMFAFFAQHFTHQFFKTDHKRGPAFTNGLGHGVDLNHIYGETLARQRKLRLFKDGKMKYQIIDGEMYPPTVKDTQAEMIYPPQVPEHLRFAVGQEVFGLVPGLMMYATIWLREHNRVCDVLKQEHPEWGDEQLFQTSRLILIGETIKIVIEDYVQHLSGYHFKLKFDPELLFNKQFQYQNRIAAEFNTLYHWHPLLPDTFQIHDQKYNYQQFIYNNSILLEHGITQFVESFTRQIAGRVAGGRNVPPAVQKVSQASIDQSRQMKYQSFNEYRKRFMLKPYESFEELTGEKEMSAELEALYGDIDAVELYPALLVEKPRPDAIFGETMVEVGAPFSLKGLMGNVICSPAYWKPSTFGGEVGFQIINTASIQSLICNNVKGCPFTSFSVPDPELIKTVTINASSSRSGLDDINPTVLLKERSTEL
How it was run: (§3)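 PGE2 production was measured with test compound and compared with control samples to give % inhibition. Values are means of n = 3 experiments. IC50 was obtained by fitting a sigmoidal dose–response equation with variable slope.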

[6] = molecular target: T2, Prostaglandin G/H synthase 1 (Ovis aries, UniProt P05979); assay: Inhibition of ovine COX-1 assessed as […] production using arachidonic acid as substrate preincubated for 10 mins followed by substrate addition and measured after 2 mins by enzyme immunoassay; how it was run: as §3
T2 sequence (P05979 whole entry): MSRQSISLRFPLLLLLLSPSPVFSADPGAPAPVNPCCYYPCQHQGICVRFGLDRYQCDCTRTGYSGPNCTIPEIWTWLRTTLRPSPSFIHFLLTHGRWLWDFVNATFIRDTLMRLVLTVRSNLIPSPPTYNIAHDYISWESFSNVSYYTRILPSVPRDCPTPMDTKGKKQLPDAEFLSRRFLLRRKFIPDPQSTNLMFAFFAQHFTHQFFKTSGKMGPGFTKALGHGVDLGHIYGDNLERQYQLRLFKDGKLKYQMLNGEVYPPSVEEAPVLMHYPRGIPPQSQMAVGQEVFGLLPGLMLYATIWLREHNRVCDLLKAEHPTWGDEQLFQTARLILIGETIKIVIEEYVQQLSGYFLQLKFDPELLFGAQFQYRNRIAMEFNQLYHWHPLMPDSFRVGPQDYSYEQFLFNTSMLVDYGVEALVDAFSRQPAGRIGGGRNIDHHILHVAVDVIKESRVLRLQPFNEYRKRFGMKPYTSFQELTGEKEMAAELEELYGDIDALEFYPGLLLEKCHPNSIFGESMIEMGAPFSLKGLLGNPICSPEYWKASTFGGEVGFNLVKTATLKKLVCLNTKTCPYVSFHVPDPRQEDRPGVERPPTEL

Mus musculus [7] = assay: Analgesic activity against acetic acid induced mouse model assessed as reduction in writhing at 5 mg/kg, po by abdominal constriction test; type: functional; set-up: scale not given: the % may be the effect or the level left
Mus musculus [8] = assay: Analgesic activity against acetic acid induced mouse model assessed as number of writhes at 5 mg/kg, po measured after 30 mins by abdominal constriction test; type: functional; details: 0.5 h
Aorta [9] = assay: Vasorelaxant activity in KCl induced normotensive Wistar rat endothelium-denuded aortic rings contraction assessed as decrease in contractile tone; type: functional, tissue-based
How it was run: (§4)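 Rat aortic rings were precontracted with KCl. Vasorelaxing efficacy (Emax) is the % reversal of the KCl-induced vasoconstriction. Potency is pIC50, the −log of the molar concentration giving 50% of Emax. ODQ was used to check for NO dependence.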

Aorta [10] = assay: Vasorelaxant activity in KCl induced normotensive Wistar rat endothelium-denuded aortic rings contraction assessed as maximal vasorelaxing response at 10 uM relative to control; type: functional; how it was run: as §4
Mus musculus [11] = assay: Analgesic activity against acetic acid induced mouse model assessed as number of writhes at 40 mg/kg, po measured after 30 mins by abdominal constriction test; type: functional; details: 0.5 h; how it was run: as §2
Mus musculus [12] = assay: Analgesic activity against acetic acid induced mouse model assessed as reduction in writhing at 10 mg/kg, po by abdominal constriction test; type: functional; set-up: scale not given: the % may be the effect or the level left; how it was run: as §2
Mus musculus [13] = assay: Analgesic activity against acetic acid induced mouse model assessed as reduction in writhing at 20 mg/kg, po by abdominal constriction test; type: functional; set-up: scale not given: the % may be the effect or the level left; how it was run: as §2
Mus musculus [14] = assay: Analgesic activity against acetic acid induced mouse model assessed as number of writhes at 20 mg/kg, po measured after 30 mins by abdominal constriction test; type: functional; details: 0.5 h; how it was run: as §2
Mus musculus [15] = assay: Analgesic activity against acetic acid induced mouse model assessed as reduction in writhing at 3 mg/kg, po by abdominal constriction test; type: functional; set-up: scale not given: the % may be the effect or the level left; how it was run: as §2
Mus musculus [16] = assay: Analgesic activity against acetic acid induced mouse model assessed as reduction in writhing at 1 mg/kg, po by abdominal constriction test; type: functional; set-up: scale not given: the % may be the effect or the level left; how it was run: as §2
Mus musculus [17] = assay: Analgesic activity against acetic acid induced mouse model assessed as number of writhes at 1 mg/kg, po measured after 30 mins by abdominal constriction test; type: functional; details: 0.5 h; how it was run: as §2
Mus musculus [18] = assay: Analgesic activity against acetic acid induced mouse model assessed as number of writhes at 3 mg/kg, po measured after 30 mins by abdominal constriction test; type: functional; details: 0.5 h; how it was run: as §2

- inhibition [5]: 16%
- IC50 [6]: > 10 µM
- IC50 (Aorta [9]): 1.51 µM
Compound: Cc1c(CC(=O)NCCO[N+](=O)[O-])cc(-c2ccc(S(N)(=O)=O)cc2)n1-c1ccc(F)cc1
- Activity (Mus musculus [3]): 50.3%
- Activity (Mus musculus [4]): 18.5
- Activity (Mus musculus [7]): 20.5%
- Activity (Mus musculus [8]): 26.7
- Emax at 10 µM (Aorta [10]): 74.9%
- Activity (Mus musculus [11]): 16.7
- Activity (Mus musculus [12]): 44.9%
- Activity (Mus musculus [13]): 53%
- Activity (Mus musculus [14]): 15.8

- inhibition [5]: 15%
Compound: Cc1c(CC(=O)NCCO)cc(-c2ccc(S(N)(=O)=O)cc2)n1-c1cccc(F)c1

- inhibition [5]: 45%
- IC50 [6]: > 10 µM
- IC50 (Aorta [9]): 3.24 µM
Compound: Cc1c(CC(=O)NCCO[N+](=O)[O-])cc(-c2ccc(S(N)(=O)=O)cc2)n1-c1cccc(F)c1
- Activity (Mus musculus [15]): 42.3%
- Activity (Mus musculus [16]): 35.1%
- Activity (Mus musculus [4]): 16.7
- Emax at 10 µM (Aorta [10]): 67.5%
- Activity (Mus musculus [12]): 50.3%
- Activity (Mus musculus [17]): 21.8
- Activity (Mus musculus [18]): 19.4

Further lines, the compound ahead of its results:

Compound: COc1ccc2cc([C@H](C)C(=O)OCCCCO[N+](=O)[O-])ccc2c1 [NAPROXCINOD]
- Activity (Liver [1]): 340.1 µM
- Activity (Liver [2]): 28 µM

Compound: Cc1c(CC(=O)NCCO)cc(-c2ccc(S(N)(=O)=O)cc2)n1-c1ccc(F)cc1
- inhibition [5]: 18%
